Shown are actives, neighbours in structure and some others; about 0.63% of the full set was active somewhere.
STK33 inh: inhibitors of human STK33 kinase; inhibition, % at 10 µM; actives 0.073% (n = 320,000); purified STK33, MBP phosphorylation, ADP-Glo luminescence;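 active means inhibition at or above 25%, using the most active replicate where run in duplicate; inactive means inhibition below 25%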
MT1-MMP act inh: blocks activation of human MT1-MMP | AID 651647 | HT1080 RFP-PRO-GFP cells, GFP/RFP ratio fluorescence, overnight; percent of plate control window, DMSO zero | GFP/RFP ratio change, % at 20 µM | actives 0.061% (n = 360,000);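 active means GFP/RFP ratio change of at least 30% with cell ATP level not reduced by more than half and red fluorescence within 50% of control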
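Assay system: HT1080 RFP-PRO-GFP cells. Benchmarks: DMSO vehicle wells and RFP-L50D-GFP reporter cell wells. Times: overnight cell settling, then overnight compound exposure, 37 °C, 5% CO2. Compound: 20 µM single dose, 1% DMSO. Read-out basis: GFP/RFP fluorescence ratio.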
GSK3 alpha inh: blocks human GSK-3 alpha kinase. P49840. ADP-Glo luminescence, 60 min. inhibition, % at 10 µM. actives 0.1% (n = 320,000). AID 2650;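 active means more than half of replicates show inhibition above 20%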;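 further: GST-tagged GSK-3 alpha with peptide substrate and 25 µM ATP; 0% = DMSO neutral wells and 100% = GW8510 positive control wells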
GSK3B inh: blocks human GSK3beta kinase activity; P49841; GST-GSK3beta kinase, ADP-Glo luminescence, 60 min; active compounds read low; activity score (negative = inhibition), % at 10 µM; actives 0.038% (n = 300,000);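 active means more than half of replicate wells score below -50%, meaning over 50% inhibition versus plate controls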;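 further: 0% = median DMSO wells and -100% = median GW8510 positive control wells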
Target sequence (P49841 whole entry, looked up): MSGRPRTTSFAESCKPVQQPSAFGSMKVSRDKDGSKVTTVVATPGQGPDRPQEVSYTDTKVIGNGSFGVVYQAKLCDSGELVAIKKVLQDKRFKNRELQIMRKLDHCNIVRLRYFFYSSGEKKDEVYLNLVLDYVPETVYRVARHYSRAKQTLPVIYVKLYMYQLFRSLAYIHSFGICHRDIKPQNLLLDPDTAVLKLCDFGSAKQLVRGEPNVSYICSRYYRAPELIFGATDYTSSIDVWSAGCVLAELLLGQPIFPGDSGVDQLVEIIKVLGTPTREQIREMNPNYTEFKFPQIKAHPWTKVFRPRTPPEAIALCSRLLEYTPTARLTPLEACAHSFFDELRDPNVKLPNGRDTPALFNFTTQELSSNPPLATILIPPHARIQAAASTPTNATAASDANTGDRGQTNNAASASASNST
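Assay system: GST-fused GSK3beta enzyme, cell-free / Medium: Tris pH 7.5 buffer with MgCl2, DTT, BSA, heparin / Also added: peptide substrate plus 25 µM ATP (final) / Compound: 10 µM single point / Timing: kinase reaction with compound 60 min at room temperature / Detection: ADP-Glo luminescence / Benchmarks: DMSO neutral wells and GW8510 at 20 µM as positive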
Pemphigus Ab inh: human desmoglein-3 autoantibody binding inhibition | P32926 | DSG3-coupled beads, scFv-anti-DSG3-GFP binding, flow cytometry; active compounds read low | binding (percent of control), % at 10 µM | actives 0.48% (n = 310,000);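 active means binding more than 3 SD below its plate's average and above zero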;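 further: hits lower antibody fragment binding to DSG3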
Starred values were filed as active, the others as inactive; · = not tested or not shown.

SMILES	STK33 inh	MT1-MMP act inh	GSK3 alpha inh	GSK3B inh	Pemphigus Ab inh
CCOc1cccc(-c2c(C(=O)N/N=C(\C)c3ccccn3)nnn2-c2nonc2N)c1	0.6	24.2	31.7	3.4	103.7
O=C(O)c1ccc(-n2ncc3c2/C(=C\c2cccc([N+](=O)[O-])c2)CC3)cc1	·	4.3	·	·	34.1*
COc1cccc(NC(=O)c2ccc(-c3ccc([N+](=O)[O-])cc3)o2)c1	-0.3	-10.0	-1.5	0.5	83.5*
Cc1cc(-c2cccc([N+](=O)[O-])c2)nc2ccc3ccccc3c12	-2.5	-2.9	0.6	-0.2	-1.4*
CCOC(=O)c1c(NC(=O)c2ccccc2C(=O)O)sc2c1CCCC2	-1.2	-1.9	-1.9	-3.2	68.0*
O=C(O)C1Nc2c(O)cc(Cl)c([N+](=O)[O-])c2C2C=CCC12 (stereo unspecified)	13.8	0.5	3.7	3.2	65.7*
Cc1nn(C)cc1/C=C/C(=O)c1ccc(O)cc1	31.3*	-2.8	6.5	-0.5	100.8
Cc1ccc(C(=O)CNc2ccc(C)c(Cl)c2)cc1	1.6	·	-2.1	-0.6	-6.7*
COc1ccc(Cn2cc(CN(C)C3CN(Cc4cn(Cc5ccc(OC)cc5)nn4)S(=O)(=O)C3)nn2)cc1 (stereo unspecified)	·	4.7	·	·	·
O=C(C(=O)N1CCN(c2ccccc2)CC1)c1ccccc1	·	-1.4	·	·	·
CN1/C(=C\C(=O)C(F)F)C(C)(C)c2ccccc21	7.3	6.5	6.8	4.2	104.8
CCOC(=O)[C@]12CCCC=C1N(Cc1cccc3ccccc13)C(=O)[C@H](CC(=O)N1CCCCC1)C2	·	-16.6	·	·	·
O=C(Nc1ccc2ccccc2c1)C(c1ccc(C(F)(F)F)cc1)n1c(=O)c(-c2cc3ccccc3[nH]2)nc2ccccc21 (stereo unspecified)	·	-10.7	·	·	·
CCOC(=O)C1=CCN(S(=O)(=O)c2ccc(C)cc2)C1c1cccc(F)c1 (stereo unspecified)	·	6.5	·	·	·
COc1ccc(Cc2c(-c3ccccc3)nc3c4ccccc4ccn23)c(C)c1	·	-0.5	·	·	·
Cc1ccc(S(=O)(=O)N2c3ccccc3OC(C(=O)OC(C)(C)C)(C(=O)OC(C)(C)C)C2CC(=O)c2ccccc2)cc1 (stereo unspecified)	·	-1.3	·	·	·
Cc1cc(C(=O)N2CCN(c3ccc([N+](=O)[O-])cc3)CC2)co1	-1.1	4.4	0.0	-5.8	95.7
CC(C)(C)OC(=O)Nc1ccccc1-n1nnnc1C(C(=O)c1ccc(F)cc1)N1CCOCC1 (stereo unspecified)	·	-2.2	·	·	·
O=C(O)CCCN1C(=O)/C(=C\c2ccc(-c3nc4ccccc4s3)o2)SC1=S	0.2	-20.5	-5.4	4.1	73.5*
Nc1nc(NCCO)nc(NC2CCCCC2)c1[N+](=O)[O-]	1.0	-5.9	86.2*	-10.6	122.8
O=C(OC1CC2CC1[C@H]1CCCCN1C2=O)N1CCC(c2ccccc2)CC1 (stereo partly specified)	·	4.1	·	·	·
COc1ccc(NC(=O)CN(C)C(=O)c2cc3c(s2)CCCCC3)cc1	-0.2	1.4	0.5	3.2	110.5
CCOC(=O)CC(=O)CSc1ccc2nnc(-c3ccc(F)cc3)n2n1	-1.3	0.3	25.5	-29.0	102.4
Cc1ccc(CN2CCN(/N=C/c3ccc(C(=O)O)cc3)CC2)cc1	-0.8	1.7	-3.3	0.8	82.4
COC(=O)[C@@]12C[C@@H](CC(=O)N3CCC(c4ccccc4)CC3)C(=O)N(Cc3cccc4ccccc34)C1=CCC(C)(C)C2	·	-8.3	·	·	·
SMILES	STK33 inh	MT1-MMP act inh	GSK3 alpha inh	GSK3B inh	Pemphigus Ab inh
Cc1ccc(NC(=O)COC(=O)C(NS(=O)(=O)c2ccc(Cl)cc2)C(C)O)cc1C (stereo unspecified)	-1.0	0.8	0.1	1.1	97.4
COc1cccc(-c2cnc3c(NC(C)=O)cc(-c4ccsc4)cn23)c1	·	-6.9	·	·	·
O=C1c2c(O)ccc(O)c2C(=O)c2c(NCCNCCO)ccc(NCCNCCO)c21	66.1*	-21.1	62.0*	·	101.0
Nc1nc(Cl)cc(Oc2ccc([N+](=O)[O-])cc2)n1	-4.7	0.2	-3.9	6.3	55.2*
Cc1ccc(NC(=O)NCc2ccc3[nH]c(C)cc3c2)cc1	-1.4	9.9	-2.5	-0.6	86.6*
O=C(OCCCOC(=O)c1ccc(O)cc1)c1ccc(O)cc1	-1.2	-4.7	·	-79.7*	112.8
CCCCn1nnnc1C(c1cc2ccccc2o1)N1CCN(c2ccncc2)CC1 (stereo unspecified)	·	2.1	·	·	·
CCCN(CCC)CCCNc1ccc2nnc(-c3ccc(F)cc3)n2n1	1.6	-4.7	56.3*	-43.8	108.5
CC(C)=C[C@H]1C[C@H](C)[C@H]2CC[C@H](C)c3c(O[C@@H]4O[C@@H](C)[C@@H](O)[C@@H](O)[C@@H]4O)c(O)c(C)c1c32	·	-0.1	·	·	·
Cc1n[nH]c(=S)n(NC(=O)/C=C/C(=O)Nn2c(=S)[nH]nc(C)c2=O)c1=O	·	-9.1	·	-6.7	36.1*
O=C(Nc1ccccc1F)c1ccc(-c2cccc([N+](=O)[O-])c2)o1	-1.3	-2.2	0.9	-0.2	·
COc1ccc(C(=O)NC(=S)Nc2ccc(N3CCCC3)cc2)cc1	-0.4	-2.4	0.1	1.2	18.9*
O=C1Nc2cc(C(=O)NCCCN3CCCC3)ccc2S/C1=C/c1ccccc1F	1.2	-2.4	42.0	-66.6*	110.2
CC(C)CC(=O)NN(C)c1nc(-c2ccccc2)nnc1C(F)(F)F	-2.7	0.2	-0.9	0.4	51.8*
Cc1cc2nc3c(=O)[nH]c(=O)[nH]c3nc2c([N+](=O)[O-])c1N	·	-81.3	·	·	34.8*
COc1ccc(S(=O)(=O)Nc2ccc(Cc3ccncc3)cc2)cc1OC	0.5	0.2	-1.9	2.0	39.5*
COc1ccc(OC)c(C=NNC(=O)NN=Cc2cc(OC)ccc2OC)c1	·	-0.3	·	·	101.8
Cc1[nH]c2c(ccc3cccnc32)c1C	-2.7	·	0.1	0.1	97.8
COc1ccccc1NC(=O)Cn1nnc(-c2ccccc2NC(=O)c2cc3ccccc3oc2=O)n1	-1.1	1.1	-3.3	-2.2	9.0*
CCN(CC)c1ccc(NC(=O)CSc2ccsc2[N+](=O)[O-])c(C)c1	-0.9	-4.5	-1.3	-0.8	95.1
O=C(CSc1ccc(-c2ccc3c(c2)OCO3)nn1)Nc1nccs1	-2.2	-1.8	-1.5	1.0	94.6*
Cn1cccc1/C=N\NC(=O)C1COc2ccc(C(C)(C)C)cc2O1 (stereo unspecified)	-0.2	1.5	-0.4	3.5	23.8*
CCc1c(-c2ccccc2)nc2nc(C)c(C)nn12	-0.6	-1.9	-2.2	4.1	33.3*
CCC(C(=O)NC(C)(C)C)n1c(-c2ccc3c(c2)OCO3)nc2ccccc21 (stereo unspecified)	·	-1.6	·	·	·

Screens (PubChem BioAssay)
